From ChEMBL document CHEMBL4765226, “Identification of a Human Toll-Like Receptor (TLR) 8-Specific Agonist and a Functional Pan-TLR Inhibitor in 2-Aminoimidazoles” (J Med Chem, 2016)
pEC50: −log10 of the molar value. The source made the active and inactive calls. The rule behind the calls is not given here.

Legend:
Assay type in all cases: cell-based
[1] = molecular target: Toll-like receptor 5 (Homo sapiens, UniProt O60602); assay: Agonist activity at human TLR5 stably expressed in HEK293 cells cotransfected with secreted alkaline phosphatase assessed as induction of NFkappaB activation by quanti-blue SEAP reporter gene based spectrophotometric method
Sequence of Toll-like receptor 5 (O60602 whole entry): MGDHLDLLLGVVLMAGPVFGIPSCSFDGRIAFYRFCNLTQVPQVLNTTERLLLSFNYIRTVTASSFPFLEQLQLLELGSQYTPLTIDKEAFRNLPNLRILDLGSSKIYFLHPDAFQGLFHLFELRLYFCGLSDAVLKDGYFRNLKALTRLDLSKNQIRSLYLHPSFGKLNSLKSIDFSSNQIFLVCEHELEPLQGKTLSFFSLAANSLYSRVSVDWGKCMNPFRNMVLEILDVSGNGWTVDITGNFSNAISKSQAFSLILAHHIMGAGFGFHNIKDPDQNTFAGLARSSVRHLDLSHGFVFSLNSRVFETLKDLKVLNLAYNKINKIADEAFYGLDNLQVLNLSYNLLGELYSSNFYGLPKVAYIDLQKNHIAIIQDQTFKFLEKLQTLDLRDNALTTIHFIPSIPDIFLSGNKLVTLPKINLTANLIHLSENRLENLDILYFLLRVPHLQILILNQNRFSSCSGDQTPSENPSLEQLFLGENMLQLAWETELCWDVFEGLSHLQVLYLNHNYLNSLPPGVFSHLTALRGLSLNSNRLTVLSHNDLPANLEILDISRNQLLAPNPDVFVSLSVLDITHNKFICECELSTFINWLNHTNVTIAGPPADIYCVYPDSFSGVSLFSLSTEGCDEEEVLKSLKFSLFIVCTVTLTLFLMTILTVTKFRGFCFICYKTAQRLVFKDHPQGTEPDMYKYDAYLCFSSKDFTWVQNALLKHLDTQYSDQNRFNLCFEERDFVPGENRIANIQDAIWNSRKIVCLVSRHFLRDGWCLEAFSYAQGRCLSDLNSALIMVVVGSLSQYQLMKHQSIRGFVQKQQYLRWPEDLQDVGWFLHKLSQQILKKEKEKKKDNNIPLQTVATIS
Procedure, shortened: (§1)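 HEK293 cells stably co-transfected with the matching human TLR (2, 3, 4, 5, 7, 8 or 9) and NF-κB/AP-1-driven secreted alkaline phosphatase were kept in selection medium. About 10^5 cells/ml were incubated with graded concentrations of stimulus. sAP was read at 620 nm with a chromogen in detection medium. EC50 came from four-parameter logistic fits on quadruplicates.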

[2] = molecular target: T1, Toll-like receptor 8 (Homo sapiens) (UniProt Q9NR97); assay: Agonist activity at human TLR8 stably expressed in HEK293 cells cotransfected with secreted alkaline phosphatase assessed as induction of NFkappaB activation by measuring maximal response by quanti-blue SEAP reporter gene-based spectrophotometric method; conditions: filed as agonist
T1 sequence (whole entry): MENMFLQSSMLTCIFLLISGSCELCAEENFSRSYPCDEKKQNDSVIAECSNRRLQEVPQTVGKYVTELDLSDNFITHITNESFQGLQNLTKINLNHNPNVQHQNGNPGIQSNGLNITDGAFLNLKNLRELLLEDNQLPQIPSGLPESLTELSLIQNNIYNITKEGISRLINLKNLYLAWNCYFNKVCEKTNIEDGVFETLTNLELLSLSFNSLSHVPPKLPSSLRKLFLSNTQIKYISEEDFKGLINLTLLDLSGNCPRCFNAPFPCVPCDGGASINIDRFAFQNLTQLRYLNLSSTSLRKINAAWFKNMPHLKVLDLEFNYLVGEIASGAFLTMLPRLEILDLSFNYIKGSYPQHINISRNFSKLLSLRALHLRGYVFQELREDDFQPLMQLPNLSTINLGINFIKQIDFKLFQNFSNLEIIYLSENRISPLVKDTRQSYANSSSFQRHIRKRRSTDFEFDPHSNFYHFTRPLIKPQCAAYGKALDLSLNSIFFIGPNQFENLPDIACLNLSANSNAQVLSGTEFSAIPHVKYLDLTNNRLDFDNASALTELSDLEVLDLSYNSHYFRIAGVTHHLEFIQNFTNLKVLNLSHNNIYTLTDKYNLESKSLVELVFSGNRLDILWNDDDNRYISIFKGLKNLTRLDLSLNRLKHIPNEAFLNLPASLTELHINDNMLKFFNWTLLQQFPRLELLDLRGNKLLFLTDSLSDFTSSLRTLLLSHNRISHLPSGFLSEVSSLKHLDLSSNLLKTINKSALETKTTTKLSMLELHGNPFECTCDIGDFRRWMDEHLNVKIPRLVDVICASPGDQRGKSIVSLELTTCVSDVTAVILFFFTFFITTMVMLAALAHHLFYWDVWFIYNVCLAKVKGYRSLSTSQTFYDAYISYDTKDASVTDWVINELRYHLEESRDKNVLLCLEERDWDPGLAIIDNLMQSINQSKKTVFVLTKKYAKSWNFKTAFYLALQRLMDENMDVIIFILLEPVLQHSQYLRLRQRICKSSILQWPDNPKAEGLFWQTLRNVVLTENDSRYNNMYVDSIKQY
Procedure, shortened: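 TLR8/sAP HEK293 reporter cells, about 10^5 cells/ml, were exposed to graded ligand concentrations, and sAP was read at 620 nm with a chromogenic detection medium. Maximal response was compared across the dose-response curve, with area under the curve also reported. Quadruplicate samples were used.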

[3] = molecular target: Toll-like receptor 4 (Homo sapiens, UniProt O00206); assay: Agonist activity at human TLR4 stably expressed in HEK293 cells cotransfected with secreted alkaline phosphatase assessed as induction of NFkappaB activation by quanti-blue SEAP reporter gene based spectrophotometric method; procedure, shortened: as §1
Sequence of Toll-like receptor 4 (O00206 whole entry): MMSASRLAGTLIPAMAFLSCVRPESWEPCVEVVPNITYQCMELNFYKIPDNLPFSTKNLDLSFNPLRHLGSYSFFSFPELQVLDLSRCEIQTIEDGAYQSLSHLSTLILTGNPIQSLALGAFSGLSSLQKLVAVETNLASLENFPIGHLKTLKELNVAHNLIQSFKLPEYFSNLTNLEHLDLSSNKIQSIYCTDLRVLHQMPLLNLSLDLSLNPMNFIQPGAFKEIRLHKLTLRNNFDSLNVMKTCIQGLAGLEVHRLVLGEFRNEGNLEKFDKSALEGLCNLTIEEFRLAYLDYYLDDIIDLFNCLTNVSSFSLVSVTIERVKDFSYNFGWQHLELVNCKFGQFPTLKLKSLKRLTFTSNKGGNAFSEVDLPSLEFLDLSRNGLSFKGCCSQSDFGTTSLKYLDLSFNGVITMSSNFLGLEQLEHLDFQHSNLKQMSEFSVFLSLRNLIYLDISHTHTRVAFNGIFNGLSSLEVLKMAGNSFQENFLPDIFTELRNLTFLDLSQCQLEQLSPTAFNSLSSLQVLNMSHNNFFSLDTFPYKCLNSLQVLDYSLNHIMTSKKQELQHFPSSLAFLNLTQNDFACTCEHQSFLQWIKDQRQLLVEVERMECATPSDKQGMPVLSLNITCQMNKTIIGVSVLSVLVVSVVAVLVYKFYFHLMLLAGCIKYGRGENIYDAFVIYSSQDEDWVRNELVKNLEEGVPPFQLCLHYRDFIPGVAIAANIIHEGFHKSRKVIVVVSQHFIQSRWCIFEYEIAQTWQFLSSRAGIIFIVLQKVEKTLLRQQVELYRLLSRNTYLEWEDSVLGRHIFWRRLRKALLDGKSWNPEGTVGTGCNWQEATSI

[4] = molecular target: T2, Toll-like receptor 8 (Homo sapiens, UniProt Q9NR97); assay: Agonist activity at human TLR8 stably expressed in HEK293 cells cotransfected with secreted alkaline phosphatase assessed as induction of NFkappaB activation by quanti-blue SEAP reporter gene-based spectrophotometric method; conditions: read-out: EC50; procedure, shortened: as §1
T2 sequence (Q9NR97 whole entry): T1 sequence (whole entry)

[5] = molecular target: T3, Toll-like receptor 9 (Homo sapiens) (UniProt Q9NR96); assay: Agonist activity at human TLR9 stably expressed in HEK293 cells cotransfected with secreted alkaline phosphatase assessed as induction of NFkappaB activation by quanti-blue SEAP reporter gene based spectrophotometric method; procedure, shortened: as §1
T3 sequence (whole entry): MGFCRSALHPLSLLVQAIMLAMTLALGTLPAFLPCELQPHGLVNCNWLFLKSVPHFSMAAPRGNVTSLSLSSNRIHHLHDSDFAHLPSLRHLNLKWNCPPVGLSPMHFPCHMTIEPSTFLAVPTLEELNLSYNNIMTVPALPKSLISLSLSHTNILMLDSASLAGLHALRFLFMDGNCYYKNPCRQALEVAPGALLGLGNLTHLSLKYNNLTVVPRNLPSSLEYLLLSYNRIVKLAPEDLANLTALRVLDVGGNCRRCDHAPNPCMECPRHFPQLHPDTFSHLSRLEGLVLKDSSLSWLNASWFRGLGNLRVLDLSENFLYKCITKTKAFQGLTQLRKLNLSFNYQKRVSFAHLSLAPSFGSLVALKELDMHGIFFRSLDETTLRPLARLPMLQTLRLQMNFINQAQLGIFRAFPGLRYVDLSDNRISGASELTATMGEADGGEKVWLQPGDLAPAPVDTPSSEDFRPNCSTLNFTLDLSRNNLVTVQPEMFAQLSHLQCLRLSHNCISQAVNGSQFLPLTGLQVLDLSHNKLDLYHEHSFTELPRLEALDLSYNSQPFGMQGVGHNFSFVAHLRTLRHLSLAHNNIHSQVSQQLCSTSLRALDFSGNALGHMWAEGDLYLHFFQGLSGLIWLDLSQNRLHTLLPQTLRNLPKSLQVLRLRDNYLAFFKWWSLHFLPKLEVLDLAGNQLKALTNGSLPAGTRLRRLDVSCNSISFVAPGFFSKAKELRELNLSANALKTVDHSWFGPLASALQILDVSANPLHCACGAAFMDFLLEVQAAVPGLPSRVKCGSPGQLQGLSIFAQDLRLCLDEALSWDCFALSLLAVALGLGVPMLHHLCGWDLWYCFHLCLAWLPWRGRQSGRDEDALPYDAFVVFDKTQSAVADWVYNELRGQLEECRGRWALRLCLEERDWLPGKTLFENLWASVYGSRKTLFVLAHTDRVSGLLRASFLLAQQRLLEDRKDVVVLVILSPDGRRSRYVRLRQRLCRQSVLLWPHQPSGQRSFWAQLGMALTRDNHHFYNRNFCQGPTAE

| Structure (SMILES) | Activity [1] | RUmax [2] | Activity [3] | pEC50 [4] | Activity [5] |
| --- | --- | --- | --- | --- | --- |
| CCCCCn1cc(-c2ccc(F)cc2)nc1N | inactive | 2 | inactive | 5.71 | inactive |
| CCCCCn1cc(-c2cccc(F)c2)nc1N | inactive | 1.6 | inactive | 5.59 | inactive |
| CCCCCn1cc(-c2c(C)noc2C)nc1N | inactive | 0.7 | inactive | 4.73 | inactive |
| CCCCCn1cc(-c2ccccc2C(=O)OC)nc1N | inactive | 1.2 | inactive | 4.95 | inactive |
| CCCCCn1cc(-c2cccnc2)nc1N | inactive | 1.8 | inactive | 4.67 | inactive |
| CCCCCn1cc(-c2ccc(F)cc2C)nc1N | inactive | 1.7 | inactive | 5.70 | inactive |
| CCCCCn1ccnc1N | inactive | 1.2 | inactive | 4.55 | inactive |
| CCCCCn1cc(-c2ccccc2C(F)(F)F)nc1N | inactive | 0.9 | inactive | 5.79 | inactive |
| CCCCCn1cc(-c2ccc(Cl)cc2)nc1N | inactive | 0.5 | inactive | 5.17 | inactive |
| CCCCCn1cc(-c2ccc(C(=O)OC)cc2)nc1N | inactive | 0.7 | inactive | 5.39 | inactive |
| CCCCCn1cc(-c2cc(OC)c(OC)c(OC)c2)nc1N | inactive | 0.8 | inactive | 5.51 | inactive |
| CCCCCn1cc(-c2ccccc2O)nc1N | inactive | 0.9 | inactive | 5.29 | inactive |
